Assays:
[1] = melting temperature; fluorescence melt of hairpins on a sequencing array, two-state fit, raised by 9.35 °C to match UV melts; conditions: sodium 0.088 M
Outline: (§1)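 With Cy3 and quencher oligos annealed, library hairpins on a sequenced MiSeq flow cell were imaged for Cy3 fluorescence in 50 mM Na-HEPES pH 8.0, 25 mM NaCl, in 2.5 °C steps up to 60 °C. Melting temperature and folding enthalpy were derived from bootstrapped two-state fits of signals normalised to pre-quench Cy3 and to control constructs. Four replicates were combined by inverse variance, with fitted temperatures raised by 9.35 °C to match UV melts.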

[2] = folding enthalpy; higher = less favourable; fluorescence melt of hairpins on a sequencing array, two-state fit; conditions: sodium 0.088 M
Outline: as §1

Sequence | Tm [1] [°C] | folding enthalpy [2] [kcal/mol]
GCTTCGGGAAACTGAAGC (((((.(....).))))) | 53.2 | -41.3
GCTTCGGGAAACTGGAGC (((.(.(....).).))) | 39.1 | -32.7
GCTTCTCCGAAAGGAAGC (((..(((....)))))) | 45.3 | -24.2
GCTTCTGCGAAAGCAAGC (((..(((....)))))) | 38.3 | -9.99
GCTTCTGGAAACAGAGGC ((.((((....)))).)) | 48.3 | -33
GCTTGACGAAAGTCCAGC (((.(((....))).))) | 49.9 | -26.6
GCTTGAGGAAACCCAAGC (((((.(....).))))) | 46 | -37
GCTTGAGGAAACTTAAGC ((((.((....)).)))) | 39.7 | -26.4
GCTTGCCGAAAGGCAGC (((.(((....)))))) | 60.1 | -14.4
GCTTGCCGAAAGGCTAGC (((.(((....))).))) | 64.4 | -27.8
GCTTGCGAAAGCACAGC ((((((....))).))) | 50.5 | -20.1
GCTTGCGAAAGCACGAGC ((((((....)))..))) | 46.9 | -15.9
GCTTGCGAAAGCATAAGC ((((((....)))..))) | 47.9 | -19.4
GCTTGCGAAAGCATCAGC ((((((....)))..))) | 37.1 | -11.8
GCTTGCGGAAACGCGAGC (((.(((....))).))) | 64 | -29.3
GCTTGCGGAAACGTAAGC ((((.((....)).)))) | 52.5 | -35.1
GCTTGCGGAAACGTGAGC (((..((....))..))) | 46.5 | -31.5
GCTTGGCCGAAAGGCAGC (((..(((....)))))) | 46.9 | -14.4
GCTTGGCGAAAGCAACGC ((.(.((....)).).)) | 33.5 | -10.5
GCTTGGCGAAAGCAATGC ((.(.((....)).).)) | 38.4 | -12.8
GCTTGGCGAAAGCCCGGC ((..(((....)))..)) | 45.4 | -14.4
GCTTGGCGAAAGCTTAGC (((..((....))..))) | 53.4 | -16.9
GCTTGGGGAAACCCAAGC (((((((....))))))) | 68.3 | -43.6

Sequence | Tm [1] [°C] | folding enthalpy [2] [kcal/mol]
GCTTGGGGAAACCCAGGC ((.((((....)))).)) | 52.4 | -36.8
GCTTGGGGAAACTCGAGC (((.(.(....).).))) | 36.9 | -31.3
GCTTGTCGAAAGACTAGC (((.(((....))).))) | 53.9 | -34
GCTTGTGGAAACACGAGC (((.(((....))).))) | 54.5 | -37.8
GCTTGTGGAAACGCAAGC (((((.(....).))))) | 55.6 | -39.5
GCTTTAACGAAAGTTAGC (((..(((....)))))) | 31.9 | -18.8
GCTTTAGGAAACTAGAGC (((.(((....))).))) | 35.4 | -31.9
GCTTTCCGAAAGGAGAGC (((.(((....))).))) | 54.8 | -38.7
GCTTTCGAAAGAAAAAGC ((((((....)))..))) | 36 | -26.6
GCTTTCGAAAGAACAAGC ((((((....)))..))) | 31.8 | -24.3
GCTTTCGAAAGAAGTAGC ((((((....)))..))) | 34 | -23
GCTTTCGAAAGAATAAGC ((((((....)))..))) | 33.4 | -21.6
GCTTTCGGAAACGAAGGC ((.((((....)))).)) | 50.9 | -35.3
GCTTTGCGAAAGCAACGC ((.((((....)))).)) | 55.9 | -20.8
GCTTTGCGAAAGCAGGGC ((..(((....)))..)) | 47 | -20.1
GCTTTGCGAAAGCCACGC ((.(.((....)).).)) | 37 | -10.4
GCTTTGCGAAAGCCAGGC ((.(.((....)).).)) | 38.3 | -10.2
GCTTTGCGAAAGCCGAGC (((..((....))..))) | 41.9 | -16
GCTTTGCGAAAGCCTAGC (((..((....))..))) | 41.1 | -13
GCTTTGCGAAAGCGAGGC ((.(.((....)).).)) | 49.7 | -17.1
GCTTTGGGAAACCGAAGC ((((.((....)).)))) | 52.5 | -39.5
GCTTTTCGAAAGAAGAGC (((.(((....))).))) | 47.4 | -30.7
GCTTTTGAAAAAAAGC ((((((....)))))) | 50.4 | -30.5

Sequence | Tm [1] [°C] | folding enthalpy [2] [kcal/mol]
GCTTTTGGAAACAAAGGC ((.((((....)))).)) | 43 | -28.9
GGAAAAGAAATTTTCC ((((((....)))))) | 37.7 | -23.4
GGAAACCCGAAAGGGTCC (((..(((....)))))) | 35 | -11.7
GGAAACGAAAGTTCTTCC ((((((....)))..))) | 32.2 | -14.9
GGAAACGAAAGTTGATCC ((((((....)))..))) | 29.3 | -14.5
GGAAACGAAAGTTTGTCC ((((((....)))..))) | 27.4 | -18.8
GGAAAGACGAAAGTCTCC (((..(((....)))))) | 36.4 | -14.5
GGAAAGCGAAAGCTGTCC (((.(((....))).))) | 53.9 | -23.8
GGAAAGGGAAACTTTTCC (((((.(....).))))) | 38.4 | -18.8
GGAAATGCGAAAGCATCC (((..(((....)))))) | 37.1 | -11.7
GGAAATGGAAACACTTCC ((((.((....)).)))) | 30.2 | -31.5
GGAAATGGAAACATTCCC ((.((((....)))).)) | 33.1 | -25.1
GGAAATGGAAACATTTCC (((((((....))))))) | 56.5 | -41.5
GGAACAACGAAAGTTTCC (((..(((....)))))) | 29.9 | -15.5
GGAACACGAAAGTGATCC (((.(((....))).))) | 52.7 | -28.5
GGAACCCCGAAAGGGTCC (((..(((....)))))) | 45.9 | -15.5
GGAACCCGAAAGGGTCC (((.(((....)))))) | 59.7 | -15.8
GGAACCGAAAGGTCGTCC ((((((....)))..))) | 31.4 | -10.8
GGAACCGAAAGGTGCTCC ((((((....)))..))) | 38.8 | -12.5
GGAACCGAAAGGTGTCC ((((((....))).))) | 47.5 | -17.7
GGAACCGGAAACGATTCC ((((.((....)).)))) | 42.8 | -31.3
GGAACGCGAAAGCGCTCC (((.(((....))).))) | 55.8 | -28.2
GGAACGGCGAAAGCCTCC (((..(((....)))))) | 31.6 | -10.3

Sequence | Tm [1] [°C] | folding enthalpy [2] [kcal/mol]
GGAACGGGAAACCATTCC ((((.((....)).)))) | 35.9 | -30.2
GGAACGGGAAACCGTTTC (.(((((....))))).) | 49.7 | -24.5
GGAACTCGAAAGAGCTCC (((.(((....))).))) | 48.2 | -33.9
GGAACTGGAAACAGTTCC (((((((....))))))) | 65.7 | -42.7
GGAACTGGAAACGGTTTC (.(((.(....).))).) | 30.4 | -17.9
GGAAGACCGAAAGGTTCC (((..(((....)))))) | 37.4 | -16
GGAAGAGGAAACTCTCCC ((.((((....)))).)) | 32.9 | -18.2
GGAAGCCGAAAGGCATCC (((.(((....))).))) | 56.1 | -21.9
GGAAGCCGAAAGGCGTCC (((.(((....))).))) | 61.6 | -14.6
GGAAGCGAAAGCTATTCC ((((((....)))..))) | 35.8 | -14.1
GGAAGCGAAAGCTCGTCC ((((((....)))..))) | 29.5 | -11.6
GGAAGCGAAAGCTGCTCC ((((((....)))..))) | 37.9 | -11.8
GGAAGCGAAAGCTGTCC ((((((....))).))) | 47.4 | -14.5
GGAAGCGAAAGCTTATCC ((((((....)))..))) | 34.6 | -9.74
GGAAGCTCGAAAGAGTCC (((..(((....)))))) | 26.2 | -11.6
GGAAGGAAACTTCC (((((....))))) | 46 | -24.1
GGAAGGACGAAAGTCTCC (((..(((....)))))) | 33.1 | -12.8
GGAAGGCGAAAGCCCTCC (((.(((....))).))) | 48.7 | -16.8
GGAAGGGCGAAAGCCTCC (((..(((....)))))) | 41.1 | -11.2
GGAAGTCGAAAGACATCC (((.(((....))).))) | 48.2 | -25.2
GGAAGTGCGAAAGCATCC (((..(((....)))))) | 31.3 | -10.6
GGAAGTGGAAACACTTCC (((((((....))))))) | 61 | -54

— the array DNA melting data of Ke et al. (doi:10.1101/2024.01.08.574731)
